According to the RNAGym collection of RNA variant scans (doi:10.1002/anie.201605470):

B1: Osa-1-4 twister ribozyme (parent)
chain: CCGCCUAACACUGCCAAUGCCGGUCCCAAGCCCGGAUAAAAGUGGAGGGGGCGG

Variants of: B1
Assay: self-cleavage, relative activity (ratio to wild type); higher = more cleavage; co-transcriptional
Method in brief: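 A DNA template was synthesised for a 54-nucleotide twister ribozyme from Oryza sativa, with 97 % wild-type base and 1 % of each other base at each of the 48 positions downstream of the cleavage site. The ribozyme cleaved itself co-transcriptionally during 2 h of in vitro transcription at 37 °C. Reverse transcription with a template-switching oligonucleotide, PCR amplification and deep sequencing followed, and cleavage status came from reads with or without upstream sequence. Relative activity is the fraction cleaved normalised to wild type.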

Variant | self-cleavage
CCGCCUACCACUGCCAAUGCCGGUCCCAAGCCCAGAUAAAAGUGGAGGGGGCGG | 0.07
CCGCCUACCACUGCCAAUGCCGGUCCCAAGCCCCGAUAAAAGUGGAGGGGGCGG | 0.06
CCGCCUACCACUGCCAAUGCCGGUCCCAAGCCCUGAUAAAAGUGGAGGGGGCGG | 0.07
CCGCCUACCACUGCCAAUGUCGGUCCCAAGCCCGGAUAAAAGUGGAGGGGGCGG | 0.09
CCGCCUACCACUGCCAAUGGCGGUCCCAAGCCCGGAUAAAAGUGGAGGGGGCGG | 0.03
CCGCCUACCACUGCCAAUGACGGUCCCAAGCCCGGAUAAAAGUGGAGGGGGCGG | 0.08
CCGCCUUACACUGCCAAUGCCGGUCCCAAGCCCGGAUAAAAGUGGAGCGGGCGG | 0.03
CCGCCUUACACUGCCAAUGCCGGUCCCAAGCCCGGAUAAAAGUGGAGUGGGCGG | 0.01
CCGCCUUACACUGCCAAUGCCGGUCCCAAGCCCGGAUAAAAGUGGAGAGGGCGG | 0.02
CCGCCUACCACUGCCAAUGCCGGUCCCAAGCCCGGAUAAAAGUGGAGGGGGAGG | 0.12
CCGCCUACCACUGCCAAUGCCGGUCCCAAGCCCGGAUAAAAGUGGAGGGGGUGG | 0.09
CCGCCUACCACUGCCAAUGCCGGUCCCAAGCCCGGAUAAAAGUGGAGGGGGGGG | 0.15
CCGCCUACCACUGCCAAUGCCGGUCGCAAGCCCGGAUAAAAGUGGAGGGGGCGG | 0.02
CCGCCUACCACUGCCAAUGCCGGUCUCAAGCCCGGAUAAAAGUGGAGGGGGCGG | 0.06
CCGCCUACCACUGCCAAUGCCGGUCACAAGCCCGGAUAAAAGUGGAGGGGGCGG | 0.03
CCGCCUACCACUGCCAAUGCCGAUCCCAAGCCCGGAUAAAAGUGGAGGGGGCGG | 0.08
CCGCCUACCACUGCCAAUGCCGCUCCCAAGCCCGGAUAAAAGUGGAGGGGGCGG | 0.02
CCGCCUACCACUGCCAAUGCCGUUCCCAAGCCCGGAUAAAAGUGGAGGGGGCGG | 0.07
CCGCCUACCACUGCCAAUGCCGGUGCCAAGCCCGGAUAAAAGUGGAGGGGGCGG | 0.03
CCGCCUACCACUGCCAAUGCCGGUACCAAGCCCGGAUAAAAGUGGAGGGGGCGG | 0.05
CCGCCUACCACUGCCAAUGCCGGUUCCAAGCCCGGAUAAAAGUGGAGGGGGCGG | 0.07
CCGCCUACCAGUGCCAAUGCCGGUCCCAAGCCCGGAUAAAAGUGGAGGGGGCGG | 0.06
CCGCCUACCAAUGCCAAUGCCGGUCCCAAGCCCGGAUAAAAGUGGAGGGGGCGG | 0.1
CCGCCUACCAUUGCCAAUGCCGGUCCCAAGCCCGGAUAAAAGUGGAGGGGGCGG | 0.09

Variant | self-cleavage
CCGCCUACCACUGCCAAUGCGGGUCCCAAGCCCGGAUAAAAGUGGAGGGGGCGG | 0.05
CCGCCUACCACUGCCAAUGCUGGUCCCAAGCCCGGAUAAAAGUGGAGGGGGCGG | 0.06
CCGCCUACCACUGCCAAUGCAGGUCCCAAGCCCGGAUAAAAGUGGAGGGGGCGG | 0.09
CCGCCUACCACUGCCAAUGCCGGUCCCAAGCCCGCAUAAAAGUGGAGGGGGCGG | 0.08
CCGCCUACCACUGCCAAUGCCGGUCCCAAGCCCGUAUAAAAGUGGAGGGGGCGG | 0.09
CCGCCUACCACUGCCAAUGCCGGUCCCAAGCCCGAAUAAAAGUGGAGGGGGCGG | 0.08
CCGCCUACCACUGCCAAUGCCGGUCCCAACCCCGGAUAAAAGUGGAGGGGGCGG | 0.03
CCGCCUACCACUGCCAAUGCCGGUCCCAAACCCGGAUAAAAGUGGAGGGGGCGG | 0.01
CCGCCUACCACUGCCAAUGCCGGUCCCAAUCCCGGAUAAAAGUGGAGGGGGCGG | 0.01
CCGCCUACCACUGCCAAUGCCGGUCCCAAGCCCGGAUAAAAAUGGAGGGGGCGG | 0.06
CCGCCUACCACUACCAAUGCCGGUCCCAAGCCCGGAUAAAAGUGGAGGGGGCGG | 0.03
CCGCCUACCACUUCCAAUGCCGGUCCCAAGCCCGGAUAAAAGUGGAGGGGGCGG | 0.01
CCGCCUACCACUCCCAAUGCCGGUCCCAAGCCCGGAUAAAAGUGGAGGGGGCGG | 0.07
CCGCCUUACACAGCCAAUGCCGGUCCCAAGCCCGGAUAAAAGUGGAGGGGGCGG | 0.09
CCGCCUUACACCGCCAAUGCCGGUCCCAAGCCCGGAUAAAAGUGGAGGGGGCGG | 0.1
CCGCCUUACACGGCCAAUGCCGGUCCCAAGCCCGGAUAAAAGUGGAGGGGGCGG | 0.06
CCGCCUUACACUGCCAAUGCCGGUCCCAAGCCCGGAUAAAAGUGGAGGGGGCUG | 0.05
CCGCCUUACACUGCCAAUGCCGGUCCCAAGCCCGGAUAAAAGUGGAGGGGGCAG | 0.08
CCGCCUUACACUGCCAAUGCCGGUCCCAAGCCCGGAUAAAAGUGGAGGGGGCCG | 0.03
CCGCCUUACACUGCCAAUGCCGGCCCCAAGCCCGGAUAAAAGUGGAGGGGGCGG | 0.04
CCGCCUUACACUGCCAAUGCCGGACCCAAGCCCGGAUAAAAGUGGAGGGGGCGG | 0.06
CCGCCUUACACUGCCAAUGCCGGGCCCAAGCCCGGAUAAAAGUGGAGGGGGCGG | 0.02
CCGCCUUACACUGCCAAUGCCGGUCCCAAGCCCGGAUAAAAGUGGAGGUGGCGG | 0.03
CCGCCUUACACUGCCAAUGCCGGUCCCAAGCCCGGAUAAAAGUGGAGGAGGCGG | 0.04
